Assay outcomes: PubChem, several laboratories
Most compounds without a hit are left out; they make up all but 2% or so of the library.
VLA-4 inh: inhibition in a human VLA-4 binding assay. AID 2557. inhibition, % (about 7 µM as worked out from the volumes in the protocol). VLA-4 expressing cells, ligand binding flow cytometry. 330,000 tested, 0.2% active. P13612; in the data active = inhibition above about 50%
Target sequence (P13612 whole entry, looked up): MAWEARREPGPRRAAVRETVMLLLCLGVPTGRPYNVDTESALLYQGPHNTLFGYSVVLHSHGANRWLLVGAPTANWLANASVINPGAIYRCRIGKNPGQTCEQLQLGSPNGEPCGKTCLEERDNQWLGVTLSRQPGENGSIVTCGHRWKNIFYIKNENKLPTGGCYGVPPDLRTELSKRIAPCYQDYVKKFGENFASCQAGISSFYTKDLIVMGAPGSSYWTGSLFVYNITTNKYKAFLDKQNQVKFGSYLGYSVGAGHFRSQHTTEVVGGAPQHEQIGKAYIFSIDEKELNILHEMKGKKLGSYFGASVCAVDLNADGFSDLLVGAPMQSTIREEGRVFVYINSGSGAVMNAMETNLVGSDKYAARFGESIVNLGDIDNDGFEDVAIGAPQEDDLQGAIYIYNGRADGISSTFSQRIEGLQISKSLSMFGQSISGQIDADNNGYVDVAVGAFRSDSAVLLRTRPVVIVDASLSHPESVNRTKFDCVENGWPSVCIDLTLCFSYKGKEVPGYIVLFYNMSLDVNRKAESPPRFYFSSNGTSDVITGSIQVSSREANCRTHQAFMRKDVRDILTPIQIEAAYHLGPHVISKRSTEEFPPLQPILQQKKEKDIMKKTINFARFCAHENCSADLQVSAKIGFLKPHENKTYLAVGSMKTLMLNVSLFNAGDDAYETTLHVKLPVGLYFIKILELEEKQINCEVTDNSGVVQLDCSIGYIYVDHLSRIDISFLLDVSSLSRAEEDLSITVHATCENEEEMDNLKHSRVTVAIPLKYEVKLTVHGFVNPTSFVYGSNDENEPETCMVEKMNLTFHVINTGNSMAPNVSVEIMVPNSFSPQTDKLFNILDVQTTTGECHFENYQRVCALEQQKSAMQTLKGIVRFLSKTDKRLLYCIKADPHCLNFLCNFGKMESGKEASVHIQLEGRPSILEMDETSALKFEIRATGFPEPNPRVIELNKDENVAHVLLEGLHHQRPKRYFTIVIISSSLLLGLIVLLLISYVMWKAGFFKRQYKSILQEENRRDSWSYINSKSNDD
DAGLB inh: diacylglycerol lipase beta (human) inhibition; Q8NCG7; HEK293T DAGLB membrane lysate, EnzChek fluorogenic substrate; inhibition, % at 5.17 µM; 340,000 tested, 0.059% active; AID 504411; in the data active = inhibition above about 34%;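 note: 0% = enzyme with vehicle and 100% = wells lacking enzyme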
ABCB6 inh 2: human ABCB6 transporter inhibition; Q9NP58; K562-ABCB6 porphyrin accumulation, flow cytometry, 1 h; hits give low values; fluorescence ratio to DMSO, % at 10 µM; 360,000 tested, 0.19% active;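 active = fluorescence ratio to DMSO below 75%, the collection mean minus 3 SD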;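 note: signal is porphyrin accumulated inside mitochondria; 100% equals median channel fluorescence of DMSO control wells; lower ratio means ABCB6 inhibition with less porphyrin fluorescence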
Exocytosis inh: lytic granule exocytosis inhibition; TALL-104 LAMP-1 surface exposure, flow cytometry; cells stimulated with thapsigargin and PMA; inhibition, % at 10 µM; AID 651702; 360,000 tested, 0.66% active;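 active = inhibition above about 55%, limit read from the data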
FGF22 binding: binders of recombinant human FGF22 by thermal shift | 340,000 tested, 1.5% active | SYPRO orange fluorescence; percent of sucrose octasulfate shift, DMSO zero | activity (Tm shift, normalised), % at 9.99 µM;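 active = mean Tm shift, scaled 0 neutral to 100 positive control, at about 1.3% or above, every replicate too, limit read from the data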
MT1-MMP act inh: MT1-MMP (human) activation inhibition | P50281 | HT1080 RFP-PRO-GFP cells, GFP/RFP ratio fluorescence, overnight; percent of plate control window, DMSO zero | GFP/RFP ratio change, % at 20 µM | 360,000 tested, 0.061% active;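 active = GFP/RFP ratio change of at least 30% with cell ATP level not reduced by more than half and red fluorescence within 50% of control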
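Assay system: HT1080 RFP-PRO-GFP cells. Benchmarks: DMSO vehicle wells and RFP-L50D-GFP reporter cell wells. Times: overnight cell settling, then overnight compound exposure, 37 °C, 5% CO2. Compound: 20 µM single dose, 1% DMSO. Read-out basis: GFP/RFP fluorescence ratio.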
ABCB6 blocker 1: human ABCB6 transporter inhibition | shares compounds with ABCB6 inh 2 | 700 tested, under 10 active | ratio response (% of DMSO), % at 10 µM | AID 602430 | K562-ABCB6 porphyrin accumulation, flow cytometry, 1 h; hits give low values;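 active = repeat-averaged ratio response below 75% of DMSO, the collection mean minus 3 SD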;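 note: median porphyrin fluorescence at 575 nm with 488 nm excitation from mitochondria; lower ratio means less porphyrin signal so ABCB6 inhibition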
K562 vector FC: effect in K562 cells lacking ABCB6, counter-screen | shares compounds with ABCB6 inh 2 | K562 empty-vector cells, flow cytometry fluorescence, 1 h | percent response (fluorescence), % at 100 µM | 25 tested, under 10 active;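 active = compounds whose half-maximal effective concentration is below 100 µM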
* hit, by the source's call; x = not tested or not shown.

SMILES	VLA-4 inh	DAGLB inh	ABCB6 inh 2	Exocytosis inh	FGF22 binding	MT1-MMP act inh	ABCB6 blocker 1	others
CCCn1c(SCC(=O)NC2CCCCC2)nnc1-c1ccccn1	-3	-2	97	-5	0	8	x
Cc1ccc(S(=O)(=O)N(C)C[C@H]2Oc3c(NC(=O)C4CC4)cccc3C(=O)N([C@H](C)CO)C[C@H]2C)cc1	x	x	x	x	0	x	x
CCCC#Cc1ccc2c(c1)O[C@H](CN(C)C(=O)COC)[C@@H](C)CN([C@H](C)CO)S2(=O)=O	x	x	x	x	0	x	x
CCOc1ccc(N2CC(O)=C(c3nc4ccccc4c(=O)[nH]3)C2=N)cc1	3	1	104	1	1	4	x
CNC(=O)c1ccc(-c2ccc(OC)cc2)s1	5	0	104	3	x	0	x
Cc1nc2c(F)c(F)c(C(F)(F)F)c(F)c2[nH]1	2	-1	69*	0	x	-1	101
COc1cc2[nH]c(=S)nc(NC3CCCCCC3)c2cc1OC	0	2	73*	-1	0	-2	99
CCCNC(=O)N(C)C[C@@H]1Oc2cc(C3=CCCC3)ccc2S(=O)(=O)N([C@H](C)CO)C[C@@H]1C	x	x	x	x	0	x	x
Cc1cnc(NC(=O)c2sc(Nc3ccccc3)nc2N)o1	-8	x	19*	-5	0	-2	98
CC1(C)Oc2ccc3ccc(=O)oc3c2C[C@H]1O	4	-1	68*	-3	0	-1	94
O=C1C=C(c2ccc(OC(F)(F)F)cc2)C[C@@H](c2ccc(Cl)cc2)C1	0	-13	74*	1	0	3	98
O=C(CN1C(=O)c2cccc3cccc1c23)N1CCN(c2ccc(F)cc2)CC1	0	-3	60*	-4	x	7	104
Cc1ccccc1CS(=O)(=O)c1ncc(Cl)c(C(=O)Nc2ccc(F)cc2)n1	14	2	36*	44	0	-5	x	K562 vector FC=299
COc1ccc(CN2C[C@H](O)COC[C@H]3O[C@@H](CC(=O)N4CCc5ccccc5C4)CC[C@@H]32)cc1	x	x	x	x	0	x	x
Cc1ccc(N2C(=O)C(CN3CCCC3)C2c2ccccc2)cc1 (stereo not given)	13	1	73*	-3	0	-2	102
CCN(Cc1ccccc1)Cc1c(C)[nH]c2c(C)c(C)ccc2c1=O	-3	0	55*	-2	x	0	99
CCOC(=O)c1ccc(S(=O)(=O)N2CCC(C(=O)OCC)CC2)cc1	2	-1	60*	-2	0	1	103
COc1ccc(NC(=O)c2sc3nc4n(c(=O)c3c2C)CCC4)c(OC)c1	x	x	x	x	x	x	102
O=C(c1ccco1)N1CCC(c2nc3c(nnn3Cc3ccccc3Cl)c(=O)[nH]2)CC1	18	2	97	9	0	-2	96
COc1ccc(NC(=O)Nc2ccc3c(c2)C(=O)N([C@H](C)CO)C[C@H](C)[C@H](CN(C)S(C)(=O)=O)O3)cc1	x	x	x	x	1	x	x
CC1(C(=O)NS(=O)(=O)c2ccccc2)CCN1C(=O)C1(c2ccc(Cl)cc2)CC1 (stereo not given)	x	x	71*	14	0	-4	102
Cc1ccc(C)c(Cc2c(C)nc3c(C(=O)N4CCOCC4)cnn3c2C)c1	11	2	93	2	x	-1	101
CC(C)NC(=O)N(C)C[C@@H]1Oc2ccc(NC(=O)C3CC3)cc2C(=O)N([C@H](C)CO)C[C@@H]1C	x	x	x	x	0	x	x
CCOc1cccc(-c2nc3cc(C)ccc3o2)c1	9	-3	100	5	x	9	x
Cn1c(CN2CCN(C(=O)c3ccccc3)CC2)nc2cc([N+](=O)[O-])ccc21	-9	1	70*	3	0	-3	95
SMILES	VLA-4 inh	DAGLB inh	ABCB6 inh 2	Exocytosis inh	FGF22 binding	MT1-MMP act inh	ABCB6 blocker 1	others
COc1ccc(/C=C2/C(=O)OCc3cc(OC)c(OC)cc32)cc1	-26	-1	65*	5	x	-6	97
COc1ccc(-c2cnc(N)nc2-c2ccc(OC)cc2O)cc1	-14	0	73*	5	x	-18	98
Cc1nnc(NC(=O)c2nc(S(=O)(=O)Cc3ccccc3)ncc2Cl)s1	-18	1	113	4	0	-2	x	K562 vector FC=214
CCC(=O)N1CCc2cc(OC)c(OC)cc2C1COc1ccc(C(=O)OC)cc1 (stereo not given)	2	-4	97	31	x	16	x
COC(=O)C1CCN(C(=O)Cc2ccccc2OC)CC1	-4	0	72*	-1	43*	-1	99
CCOC(=O)C1CCN(S(=O)(=O)c2ccc(OCC)cc2)CC1	-1	-6	99	-1	x	3	101
COc1cc(-c2cc3nc(NCCc4ccc(S(N)(=O)=O)cc4)ccn3n2)cc(OC)c1OC	x	x	60*	15	0	13	100
Cc1ccc(S(=O)(=O)NC(=O)C2(C)CCN2C(=O)C2(c3ccc(Cl)cc3)CCC2)cc1 (stereo not given)	x	x	100	-5	0	2	x
CCn1c(SCC#N)nc2c(c1=O)C1(CCCC1)Cc1ccccc1-2	-2	-13	71*	-2	x	-1	101
CCCn1c(SCC(=O)Nc2ccc(C(=O)Nc3ccccc3OC)cc2)n[nH]c1=O	2	1	68*	-5	0	5	98
O=C(NCc1cccc(Cl)c1)c1ccc2ccccc2n1	7	-6	70*	9	0	2	99
CC(=O)Nc1cccc(NC(=O)c2sc3ncn(CC(=O)N4CCCCC4)c(=O)c3c2C)c1	x	1	101	-2	x	2	99
Cc1nn(C(C)(C)C)c(OC(=O)c2cccs2)c1S(=O)(=O)c1ccccc1	-2	-3	74*	4	x	-1	101
C[C@@H]1CN([C@H](C)CO)S(=O)(=O)c2ccc(-c3cccnc3)cc2O[C@@H]1CN(C)CC1CC1	x	x	x	x	0	x	x
CCCn1cc(SCC(=O)NCc2ccco2)c2ccccc21	-6	0	97	0	x	-1	x
Cc1cccc(C(=O)NC(C(=O)Nc2ccc(S(=O)(=O)Nc3nccs3)cc2)C(C)C)c1 (stereo not given)	x	6	101	6	0	1	x
COCc1nnc(NC(=O)c2c(-c3c(Cl)cccc3Cl)noc2C)s1	11	0	67*	0	1	-8	101
COc1ccc(Cl)cc1NC(=O)COC(=O)CCCC1=NS(=O)(=O)c2ccccc2N1	-1	0	101	-1	0	0	102
